Unmarked numbers belong to inactive results.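 Rule for the calls, unless noted: active = growth inhibition above 25% in both replicates, a cutoff set 3 SD above the mean; inconclusive = above 25% in only one replicate; inactive = the rest.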

A short description of the first assay: OD615 S. cerevisiae growth inhibition, permissive medium, pilot counter-assay, permissive growth control for S. cerevisiae lifespan shortening project (AID 705). The settings on record: OD615, 24 h, at 10 µM, stronger effect = higher value. In a few lines: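 System: Engineered DeaD yeast | Buffer or medium: SC raffinose/galactose permissive medium | Incubation: Cells pre-grown 4 h, then 24 h compound exposure, 30 °C humidified | Measured by: Absorbance (optical density) at 615 nm | Read-out: Reduction in yeast growth (OD615)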
Consider `COc1ccc(C(=O)NCc2nnc(SC)n2C2CCCCC2)cc1`, for which the growth inhibition is -4.53%.
Consider `Oc1ccc(Cl)cc1-c1cc(-c2ccccc2)n[nH]1`, for which the growth inhibition was -1.5%.
For the compound `O=C(CCCn1c(=O)c2sccc2n(Cc2cc(=O)n3ccccc3n2)c1=O)NCc1ccco1`, the growth inhibition was -9.24%.
On to `COC(=O)c1cn(NC(=O)C2CCCO2)c(=O)c2ccccc12` (stereo not given), for which the growth inhibition is -21.3%.
Turning to `CCN(CC)CCCNC(=O)c1cn(C)c2ccc(S(=O)(=O)N(C)C)cc2c1=O`, the growth inhibition was -1.33%.
Still for that read-out and setting: in the case of `Cc1nnc(SCCn2c(N3CCC(Cc4ccccc4)CC3)nc3c2c(=O)[nH]c(=O)n3C)s1` it was -2.44%.
As to `O=C(C(Cc1ccccc1)n1cccc1)N1CCCCCC1` (stereo not given), the growth inhibition is -11.2%.
As to `O=C(Cn1nc(Cc2ccncc2)c2ccccc2c1=O)N1CCN(C(=O)c2ccco2)CC1`, the growth inhibition was -0.345%.
On to `COc1ccc(-c2nc(CS(=O)CC(=O)NCc3ccccn3)c(C)o2)cc1` (stereo not given), for which the growth inhibition is -3.15%.
On to `CCn1c(SCC(=O)Nc2ccc(Cl)cc2)nnc1C1CC1`, for which the growth inhibition is 5.96%.
Regarding `CCOC(=O)CN(C(=O)c1ccccc1)c1ccccc1C`, the growth inhibition was -12.9%.
For `COC(=O)Cc1cc(=O)[nH]c(Nc2nc3ccccc3o2)n1`, the growth inhibition is 3.62%.
Regarding `COc1ccc(C2CC(c3cccc(C)c3)n3ncnc3N2)cc1` (stereo not given), the growth inhibition was 1.04%.
Take `CC1CCCCN1CCNC(=O)C1CCN(S(=O)(=O)c2cccc3cccnc23)CC1` (stereo not given): the growth inhibition was 8.94%.
Same read-out and setting: in the case of `CCCCSc1nc(CCC)cc(=O)[nH]1` it was -14.4%; in that of `CC1(C)CC(=O)C2=C(C1)NC(=O)CC2c1ccc(N(CCC#N)CCC#N)cc1` (stereo not given), -9.4%; in that of `Cc1cccc(OCC(=O)N2CCN(C(=O)Cc3ccccc3)CC2)c1`, -11.1%.
`O=C1CC(c2cccnc2)c2cc3c(cc2N1)OCO3` (stereo not given): the growth inhibition is -2.55%.
Turning to `CCc1nn(CC(=O)NCCCN2CCc3ccccc3C2)c(=O)c2cc3sccc3n12`, the growth inhibition is -2.08%.
Take `Cc1ccc(-c2nc3cc(NC(=O)C(C)C)ccc3o2)cc1`: the growth inhibition was -11.2%.
Still for that read-out and setting: in the case of `CC(CC(=O)NC1CCSC1=O)c1ccccc1` (stereo not given) it was 3.53%; in that of `COc1ccc(C2CC(c3ccc(OC)cc3)n3nc(N)nc3N2)cc1` (stereo not given), 7.76%; in that of `COC(=O)COc1cccc(NC(=O)COc2ccccc2)c1`, -12.5%.
As to `COc1ccc(OCCSc2nc3ccccc3n2CC(=O)O)cc1`, the growth inhibition was -2.19%.
Take `Cc1cccnc1-n1c(CCN2C(=O)c3ccccc3C2=O)nc2ccccc2c1=O`: the growth inhibition is 6.29%.
The same measure, in the same setting: in the case of `CC(=O)N(c1ccc(Br)cc1)C1C=CS(=O)(=O)C1` (stereo not given) it was -6.33%; in that of `Cc1ccccc1Cn1cc(/C=N/n2cnnc2)c2ccccc21`, 7.88%.
The same measure, in the same setting: in the case of `CCOC(=O)N1CCN(c2cc(=O)n(-c3ccccc3Cl)c(=O)[nH]2)CC1` it was -9.94%; in that of `CCCCN(C)Cc1c(O)ccc2c(-c3ccccc3)cc(=O)oc12`, -4.28%.
On the same count and under the same terms, in the case of `CCCCn1c(CN2CCN(c3ccc(F)cc3)CC2)nc2c1c(=O)n(C)c(=O)n2C` it was -8.42%.
On to `CCn1c(SCC(=O)Nc2cccc(C)c2)nc2c(c1=O)SC(C)C2` (stereo not given), for which the growth inhibition was -3.52%.
Consider `COc1cccc(C2CC(c3ccc(C)cc3)n3nc(N)nc3N2)c1` (stereo not given), for which the growth inhibition was 0.34%.
Take `Cc1cc(C)cc(N(CC(=O)Nc2cccc(C)n2)S(=O)(=O)c2c(C)noc2C)c1`: the growth inhibition was -12.3%.
With `Cc1noc(C)c1S(=O)(=O)N1CCN(Cc2ccc3c(c2)OCO3)CC1`, the growth inhibition was -5.76%.
The same measure, in the same setting: in the case of `Cn1c(C(=O)NCCCN2CCCCCC2)cc2c(=O)n(C)c3ccccc3c21` it was -1.14%.
For the compound `CS(=O)(=O)N(Cc1ccco1)CC(O)Cn1c2ccccc2c2ccccc21` (stereo not given), the growth inhibition was -6.72%.
As for `CC(=O)Nc1ccc(S(=O)(=O)Nc2nc3c(s2)CCCC3)cc1`, the growth inhibition was 4.96%.
Turning to `CCOC(=O)C(CC)Sc1ncnc2nc[nH]c12` (stereo not given), the growth inhibition is -11%.
`COc1cc2c(cc1OC)-c1nnc(C)n1C1(CCCC1)C2`: the growth inhibition is -10.2%.
The same measure, in the same setting: in the case of `Nc1nc2n(n1)C(c1cccc(Br)c1)CC(c1ccccc1)N2` (stereo not given) it was -6.41%.

Another assay is described as follows: Restrictive medium S. cerevisiae growth inhibition, OD615, pilot screen of yeast lifespan reduction project, restrictive growth control (AID 706;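 active = growth inhibition above a set limit, 3 SD over mean compound inhibition, in both replicates, cut at about 43% in these data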;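 note: modified DeaD lifespan yeast strain shifted to restrictive glucose medium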). The settings on record: OD615, 48 h, at 10 µM, stronger effect = higher value. A digest of the protocol:
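Material: modified S. cerevisiae; Medium: glucose-based CSMM-D restrictive medium; Compound dosing: one concentration, 10 µM final, 0.25% DMSO; Incubation: 48 h compound exposure at 30 °C; Measured by: OD615.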
Regarding `COc1ccc(C(=O)NCc2nnc(SC)n2C2CCCCC2)cc1`, the growth inhibition was 3.39%.
For `Oc1ccc(Cl)cc1-c1cc(-c2ccccc2)n[nH]1`, the growth inhibition is -6.9%.
The same measure, in the same setting: in the case of `O=C(CCCn1c(=O)c2sccc2n(Cc2cc(=O)n3ccccc3n2)c1=O)NCc1ccco1` it was -2.77%.
Same read-out and setting: in the case of `COC(=O)c1cn(NC(=O)C2CCCO2)c(=O)c2ccccc12` (stereo not given) it was -23.6%; in that of `CCN(CC)CCCNC(=O)c1cn(C)c2ccc(S(=O)(=O)N(C)C)cc2c1=O`, 8.49%; in that of `Cc1nnc(SCCn2c(N3CCC(Cc4ccccc4)CC3)nc3c2c(=O)[nH]c(=O)n3C)s1`, 5.62%.
Turning to `O=C(C(Cc1ccccc1)n1cccc1)N1CCCCCC1` (stereo not given), the growth inhibition was -7.42%.
Same read-out and setting: in the case of `O=C(Cn1nc(Cc2ccncc2)c2ccccc2c1=O)N1CCN(C(=O)c2ccco2)CC1` it was 9.88%.
Turning to `COc1ccc(-c2nc(CS(=O)CC(=O)NCc3ccccn3)c(C)o2)cc1` (stereo not given), the growth inhibition is 18%.
On the same count and under the same terms, in the case of `CCn1c(SCC(=O)Nc2ccc(Cl)cc2)nnc1C1CC1` it was 1.14%; in that of `CCOC(=O)CN(C(=O)c1ccccc1)c1ccccc1C`, 6.67%.
On the same count and under the same terms, in the case of `COC(=O)Cc1cc(=O)[nH]c(Nc2nc3ccccc3o2)n1` it was 1.2%; in that of `COc1ccc(C2CC(c3cccc(C)c3)n3ncnc3N2)cc1` (stereo not given), 5.56%.
Take `CC1CCCCN1CCNC(=O)C1CCN(S(=O)(=O)c2cccc3cccnc23)CC1` (stereo not given): the growth inhibition is -2.71%.
In the case of `CCCCSc1nc(CCC)cc(=O)[nH]1`, the growth inhibition is -14.4%.
On to `CC1(C)CC(=O)C2=C(C1)NC(=O)CC2c1ccc(N(CCC#N)CCC#N)cc1` (stereo not given), for which the growth inhibition is -8.29%.
As to `Cc1cccc(OCC(=O)N2CCN(C(=O)Cc3ccccc3)CC2)c1`, the growth inhibition is -28.1%.
Same read-out and setting: in the case of `O=C1CC(c2cccnc2)c2cc3c(cc2N1)OCO3` (stereo not given) it was 1.1%; in that of `CCc1nn(CC(=O)NCCCN2CCc3ccccc3C2)c(=O)c2cc3sccc3n12`, -10.3%; in that of `Cc1ccc(-c2nc3cc(NC(=O)C(C)C)ccc3o2)cc1`, -21.9%.
The same measure, in the same setting: in the case of `CC(CC(=O)NC1CCSC1=O)c1ccccc1` (stereo not given) it was 6.91%; in that of `COc1ccc(C2CC(c3ccc(OC)cc3)n3nc(N)nc3N2)cc1` (stereo not given), 16.3%.
As for `COC(=O)COc1cccc(NC(=O)COc2ccccc2)c1`, the growth inhibition is 3.51%.
For the compound `COc1ccc(OCCSc2nc3ccccc3n2CC(=O)O)cc1`, the growth inhibition is -5.21%.
As to `Cc1cccnc1-n1c(CCN2C(=O)c3ccccc3C2=O)nc2ccccc2c1=O`, the growth inhibition is -3.29%.
As to `CC(=O)N(c1ccc(Br)cc1)C1C=CS(=O)(=O)C1` (stereo not given), the growth inhibition is -16.4%.
Turning to `Cc1ccccc1Cn1cc(/C=N/n2cnnc2)c2ccccc21`, the growth inhibition is 23.3%.
With `CCOC(=O)N1CCN(c2cc(=O)n(-c3ccccc3Cl)c(=O)[nH]2)CC1`, the growth inhibition was -0.995%.
For `CCCCN(C)Cc1c(O)ccc2c(-c3ccccc3)cc(=O)oc12`, the growth inhibition was 2.96%.
For the compound `CCCCn1c(CN2CCN(c3ccc(F)cc3)CC2)nc2c1c(=O)n(C)c(=O)n2C`, the growth inhibition is -1.05%.
With `CCn1c(SCC(=O)Nc2cccc(C)c2)nc2c(c1=O)SC(C)C2` (stereo not given), the growth inhibition was -4.62%.
In the case of `COc1cccc(C2CC(c3ccc(C)cc3)n3nc(N)nc3N2)c1` (stereo not given), the growth inhibition was 9.55%.
Consider `Cc1cc(C)cc(N(CC(=O)Nc2cccc(C)n2)S(=O)(=O)c2c(C)noc2C)c1`, for which the growth inhibition was -11.5%.
In the case of `Cc1noc(C)c1S(=O)(=O)N1CCN(Cc2ccc3c(c2)OCO3)CC1`, the growth inhibition is 7.12%.
As to `Cn1c(C(=O)NCCCN2CCCCCC2)cc2c(=O)n(C)c3ccccc3c21`, the growth inhibition was 6.89%.
The same measure, in the same setting: in the case of `CS(=O)(=O)N(Cc1ccco1)CC(O)Cn1c2ccccc2c2ccccc21` (stereo not given) it was -1.61%; in that of `CC(=O)Nc1ccc(S(=O)(=O)Nc2nc3c(s2)CCCC3)cc1`, 12.8%; in that of `CCOC(=O)C(CC)Sc1ncnc2nc[nH]c12` (stereo not given), -11.7%.
Take `COc1cc2c(cc1OC)-c1nnc(C)n1C1(CCCC1)C2`: the growth inhibition was -16%.
In the case of `Nc1nc2n(n1)C(c1cccc(Br)c1)CC(c1ccccc1)N2` (stereo not given), the growth inhibition was 12.7%.

The values above are taken from PubChem BioAssay.
